The record followed here is ChEMBL document CHEMBL1275544, “Effect of therapeutic chemical agents in vitro and on experimental meningoencephalitis due to Naegleria fowleri” (Antimicrob Agents Chemother, 2008).

Data set [1] has as its system Naegleria fowleri. Put plainly: Antiparasitic activity against Naegleria fowleri ATCC 30215 trophozoites after 6 days. In kind it is functional. The conditions noted are these: ATCC 30215, 144 h, read-out: MIC100.
Data set [2] relates to Naegleria fowleri. Put plainly: Antiparasitic activity against Naegleria fowleri ATCC 30215 trophozoites after 2 days. The class given is functional. The conditions noted are these: ATCC 30215, 48 h, read-out: MIC100.
In data set [3] the test system is Naegleria fowleri. Put plainly: Antiparasitic activity against Naegleria fowleri ATCC 30215 trophozoites after 4 days. The class given is functional. The conditions noted are these: ATCC 30215, 96 h, read-out: MIC100.
In data set [4] the test system is Naegleria fowleri. Put plainly: Antiparasitic activity against Naegleria fowleri ATCC 30215 trophozoites at 25 ug/ml on day 6 by LDH release assay. The class given is functional. In short, it runs like this: (§1)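 Supernatant sampled on days 2, 4, 6, mixed with CytoTox96 reagent for 30 min at room temperature, stopped, A490 read. Cytotoxicity % = (sample − spontaneous)/(maximum − spontaneous) ×100. Means ± SE of three experiments in triplicate.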

For data set [5], the system named is Naegleria fowleri. Put plainly: Antiparasitic activity against Naegleria fowleri ATCC 30215 trophozoites at 100 ug/ml on day 4 by LDH release assay. The class given is functional. In short, it runs like this: as §1
Data set [6] has as its system Mus musculus. Put plainly: Blood urea nitrogen level in BALB/c mouse serum at 10 mg/kg, ip. The conditions noted are these: in vivo. In kind it is ADME, organism-based. More on the design: dose 10 mg/kg, route intraperitoneal. The method in brief:
(§2)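 Renal toxicity check: BALB/c mice given drug i.p. at 5, 10, 20 or 50 mg/kg (saline vehicle), or saline as negative control. Blood collected once daily for 3 days. Serum blood urea nitrogen measured on a clinical chemical analyzer.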

In data set [7] the test system is Mus musculus. Put plainly: Blood urea nitrogen level in BALB/c mouse serum at 20 mg/kg, ip. The class given is ADME, organism-based. More on the design: dose 20 mg/kg, route intraperitoneal. The conditions noted are these: in vivo. The method in brief: as §2
Data set [8] relates to Mus musculus. Put plainly: Blood urea nitrogen level in BALB/c mouse serum at 50 mg/kg, ip. The class given is ADME, organism-based. The arrangement: dose 50 mg/kg, route intraperitoneal. The following applies: in vivo. The method in brief: as §2
Data set [9] can be described thus: Hepatotoxicity in BALB/c mouse hepatocytes assessed as change in cell morphology at 20 mg/kg, ip by histopathological analysis. The class given is toxicity, organism-based, Hepatocyte. More on the design: dose 20 mg/kg, route intraperitoneal. The method in brief:
(§3)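 Toxicity histology: BALB/c mice dosed i.p. at 20 mg/kg in saline. Liver and kidney fixed in 10% neutral buffered formalin, paraffin-embedded, H&E-stained, and complete cross-sections examined by light microscopy (×100, ×400) for hepatocyte and renal cortical tubule size and shape.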

In data set [10] the test system is Mus musculus. Put plainly: Renal toxicity in BALB/c mouse assessed as degeneration of renal tubules at 20 mg/kg, ip by histopathological analysis. In kind it is organism-based. The arrangement: dose 20 mg/kg, route intraperitoneal. The conditions noted are these: in vivo.
For data set [11], the system named is Mus musculus. Put plainly: Renal toxicity in BALB/c mouse assessed as necrosis in kidney cortex at 20 mg/kg, ip by histopathological analysis. In kind it is organism-based. The arrangement: dose 20 mg/kg, route intraperitoneal. The following applies: in vivo.
The subject of data set [12] is Mus musculus. Put plainly: Renal toxicity in BALB/c mouse assessed as change in renal cortical tubule morphology at 20 mg/kg, ip by histopathological analysis. The conditions noted are these: in vivo. The arrangement: dose 20 mg/kg, route intraperitoneal. In kind it is organism-based. In short, it runs like this: as §3
Data set [13] concerns Naegleria fowleri. Put plainly: Antiparasitic activity against Naegleria fowleri ATCC 30215 trophozoites infected in BALB/c mouse assessed as mouse survival at 20 mg/kg, ip administered on days 3 and 7 postinfection. In kind it is functional, ATCC30215. The conditions noted are these: route intraperitoneal. The method in brief: (§4)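 Female BALB/c mice, 7 weeks old, were infected intranasally under secobarbital anaesthesia with 10^4 trophozoites grown 3 days in Nelson's medium at 37°C. Drug was dissolved in saline and given as 100 µl intraperitoneally, starting day 3; controls received saline; 20 mice per group. Deaths were recorded daily for 1 month and mean time to death computed per group. Cause of death was confirmed by brain-tissue culture.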

Data set [14] deals with Naegleria fowleri. Put plainly: Antiparasitic activity against Naegleria fowleri ATCC 30215 trophozoites infected in BALB/c mouse assessed as mouse survival at 20 mg/kg, ip administered on days 3, 7 and 11 postinfection. The following applies: route intraperitoneal. In kind it is functional, ATCC30215. The method in brief: as §4
The test system of data set [15] is Naegleria fowleri. Put plainly: Antiparasitic activity against Naegleria fowleri ATCC 30215 trophozoites infected in BALB/c mouse assessed as mean time to death at 20 mg/kg, ip administered on days 3, 7 and 11 postinfection. The class given is functional, ATCC30215. The following applies: route intraperitoneal. The method in brief: as §4
Data set [16] concerns Naegleria fowleri. Put plainly: Antiparasitic activity against Naegleria fowleri ATCC 30215 trophozoites infected in BALB/c mouse brain by histopathology analysis. The class given is functional, organism-based. The conditions noted are these: ATCC30215. In short, it runs like this:
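Female BALB/c mice, 7 weeks old, infected intranasally under secobarbital with 10^4 trophozoites grown 3 days in Nelson's medium at 37°C. Drugs given i.p. in saline on days 3, 7, 11. Brains of dead mice or mice surviving 1 month fixed in 10% neutral buffered formalin, paraffin-embedded, H&E-stained and examined by light microscopy. 20 mice/group.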

Data set [17] concerns Naegleria fowleri. Put plainly: Antiparasitic activity against Naegleria fowleri ATCC 30215 trophozoites assessed as inhibition of amoeba proliferation at 0.39 ug/ml on day 2. The class given is functional. The conditions noted are these: ATCC 30215, 48 h. The method in brief: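 Viable amoebae counted by hemacytometer with trypan blue on day 2, with light-microscope morphology. Triplicate wells, at least three repeats.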

Data set [18] deals with Naegleria fowleri. Put plainly: Antiparasitic activity against Naegleria fowleri ATCC 30215 trophozoites at >1.56 ug/ml on day 4 by LDH release assay. The class given is functional. The method in brief:
as §1

The test system of data set [19] is Mus musculus. Put plainly: Blood urea nitrogen level in BALB/c mouse serum at 5 mg/kg, ip. In kind it is ADME, organism-based. The arrangement: dose 5 mg/kg, route intraperitoneal. The conditions noted are these: in vivo. The method in brief:
as §2

In data set [20] the test system is Naegleria fowleri. Put plainly: Antiparasitic activity against Naegleria fowleri ATCC 30215 trophozoites infected in BALB/c mouse assessed as mouse survival at 10 mg/kg, ip administered on days 3, 7 and 11 postinfection. In kind it is functional, ATCC30215. The conditions noted are these: route intraperitoneal. In short, it runs like this:
as §4

Data set [21] concerns Naegleria fowleri. Put plainly: Antiparasitic activity against Naegleria fowleri ATCC 30215 trophozoites infected in BALB/c mouse assessed as mean time to death at 10 mg/kg, ip administered on days 3, 7 and 11 postinfection. The class given is functional, ATCC30215. The following applies: route intraperitoneal. The method in brief: as §4
In data set [22] the test system is Naegleria fowleri. Put plainly: Antiparasitic activity against Naegleria fowleri ATCC 30215 trophozoites at 50 ug/ml on day 6 by LDH release assay. In kind it is functional. The method in brief: as §1
The test system of data set [23] is Naegleria fowleri. Put plainly: Antiparasitic activity against Naegleria fowleri ATCC 30215 trophozoites at 1.56 ug/ml on day 2 by LDH release assay. In kind it is functional. In short, it runs like this:
as §1

For data set [24], the system named is Naegleria fowleri. Put plainly: Antiparasitic activity against Naegleria fowleri ATCC 30215 trophozoites at 3.125 ug/ml on day 2 by LDH release assay. In kind it is functional. In short, it runs like this:
as §1

The test system of data set [25] is Naegleria fowleri. Put plainly: Antiparasitic activity against Naegleria fowleri ATCC 30215 trophozoites at 6.25 ug/ml on day 2 by LDH release assay. In kind it is functional. The method in brief:
as §1

The test system of data set [26] is Naegleria fowleri. Put plainly: Antiparasitic activity against Naegleria fowleri ATCC 30215 trophozoites at 12.5 ug/ml on day 2 by LDH release assay. The class given is functional. In short, it runs like this: as §1
The subject of data set [27] is Naegleria fowleri. Put plainly: Antiparasitic activity against Naegleria fowleri ATCC 30215 trophozoites at 25 ug/ml on day 2 by LDH release assay. The class given is functional. In short, it runs like this: as §1
Data set [28] relates to Naegleria fowleri. Put plainly: Antiparasitic activity against Naegleria fowleri ATCC 30215 trophozoites at 50 ug/ml on day 2 by LDH release assay. In kind it is functional. In short, it runs like this:
as §1

For data set [29], the system named is Naegleria fowleri. Put plainly: Antiparasitic activity against Naegleria fowleri ATCC 30215 trophozoites at 100 ug/ml on day 2 by LDH release assay. The class given is functional. The method in brief: as §1

Values after ≈ are worked out from the molar mass of the structure shown. Active and inactive are the calls of the source. The calls are words filed in the database; no cut-off is given here.

With `CN(C)CCCN1c2ccccc2Sc2ccc(Cl)cc21` [CHLORPROMAZINE], the MIC in data set [1], in [2] and in data set [3] was 12.5 µg/mL (≈ 39.2 µM) each time. In addition, the Activity is 64.4% in [4]; 69.1% in data set [5]; 36.3 mg/dL in [6]; 38.4 mg/dL in data set [7]; 57.5 mg/dL in [8]; “Non-toxic” in data set [9]. Also, the Activity entry is recorded as “Non-toxic” in data set [10]; “Non-toxic” in data set [11]; “Non-toxic” in data set [12]; 35% in [13]; 75% in [14]. For the same molecule, in data set [15], the Time was found to be 17.2 days. In [16], the result was Active.

As to `C[C@@H]1[C@H](O)[C@@H](C)/C=C/C=C/C=C/C=C/C=C/C=C/C=C/[C@H](O[C@@H]2O[C@H](C)[C@@H](O)[C@H](N)[C@@H]2O)C[C@@H]2O[C@](O)(C[C@@H](O)C[C@@H](O)[C@H](O)CC[C@@H](O)C[C@@H](O)CC(=O)O[C@H]1C)C[C@H](O)[C@H]2C(=O)O` [AMPHOTERICIN B], the inhibition at 0.39 µg/mL in data set [17] is 100%. Further, the MIC in data set [1], in data set [2] and in data set [3] was 0.78 µg/mL (≈ 0.844 µM) in each case. In addition, the Activity in data set [4] is 99.5%; in [18], greater than 50%; in data set [19] it was 27.4 mg/dL; in data set [6], 38.6 mg/dL; in [7], 44.1 mg/dL; in [20] it was 40%. The Time in [21] was determined as 17.3 days.

Regarding `CCCCCCCCCCCCCCCCOP(=O)([O-])OCC[N+](C)(C)C` [MILTEFOSINE], the MIC in data set [1], in [2] and in data set [3] was 25 µg/mL (≈ 61.3 µM) throughout. The Activity in data set [22] is 79.3%; in [23] it was less than 30%; in data set [24], less than 30%; in data set [25], less than 30%; in data set [26], less than 30%; in [27], less than 30%. Also, the Activity in data set [28] was less than 30%; in [29], less than 30%; in [6], 29.6 mg/dL; in data set [7], 34.6 mg/dL; in data set [8], 82.4 mg/dL; in data set [13], 20%. Also, the Activity in data set [14] was 55%.
